In ChEMBL document CHEMBL1240482, “Synthesis and antiproliferative evaluation of certain indeno[1,2-c]quinoline derivatives. Part 2” (J Med Chem, 2010):
Activity calls are given as the source filed them. No cut-off for these calls is given here.

Experiments:
SAS [1] = assay: Selectivity index, ratio of IC50 for human Detroit 551 cells to IC50 for human SAS cells; assay type: functional
[2] = AUC (0 to infinity) in CD1 mouse at 2 mg/ kg, iv; assay type: ADME, organism-based; set-up: time infinity, dose 2 mg/ kg, route intravenous; conditions: plasma
Summary of the method: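 Fasted male CD-1 (Crl.) mice, 22-24 g; single tail-vein bolus of 2.0 mg/kg in PEG400/ethanol/water (30/5/65), 10 mL/kg. Cardiac-puncture blood into K-EDTA at 0-27 h, three mice per time point; plasma analysed by LC-MS/MS after acetonitrile precipitation. Parameters calculated from mean plasma concentrations.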

[3] = target: T1, DNA topoisomerase 1 (Homo sapiens) (UniProt P11387); assay: Inhibition of human topoisomerase 1 assessed as decrease in pBR322 mobility on agarose gel at 10 uM by electrophoresis
T1 sequence (whole entry): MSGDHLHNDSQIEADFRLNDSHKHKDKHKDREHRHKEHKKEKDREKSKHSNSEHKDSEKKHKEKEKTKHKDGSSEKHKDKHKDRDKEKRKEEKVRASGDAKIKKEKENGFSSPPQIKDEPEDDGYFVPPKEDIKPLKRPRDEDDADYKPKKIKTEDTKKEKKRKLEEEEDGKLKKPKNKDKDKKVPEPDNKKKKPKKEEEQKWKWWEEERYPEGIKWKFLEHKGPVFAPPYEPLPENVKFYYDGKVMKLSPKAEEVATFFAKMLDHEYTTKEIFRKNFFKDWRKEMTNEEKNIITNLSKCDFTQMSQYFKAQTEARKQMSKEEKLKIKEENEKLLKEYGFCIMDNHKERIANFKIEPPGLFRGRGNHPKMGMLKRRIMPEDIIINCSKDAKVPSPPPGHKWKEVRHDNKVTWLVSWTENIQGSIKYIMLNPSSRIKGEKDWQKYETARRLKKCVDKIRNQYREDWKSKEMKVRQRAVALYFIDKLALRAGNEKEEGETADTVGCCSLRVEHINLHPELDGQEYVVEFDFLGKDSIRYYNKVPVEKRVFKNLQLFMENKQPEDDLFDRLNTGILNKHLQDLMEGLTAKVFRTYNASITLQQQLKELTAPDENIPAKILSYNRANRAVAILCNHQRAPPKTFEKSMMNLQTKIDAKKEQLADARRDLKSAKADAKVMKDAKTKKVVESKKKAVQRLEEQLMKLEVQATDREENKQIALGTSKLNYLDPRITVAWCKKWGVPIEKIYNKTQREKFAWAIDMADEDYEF
Summary of the method: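 Enzyme preincubated with compound before DNA addition; reaction run 30 min at 37 °C and stopped with SDS. Products resolved on 1% agarose, stained with ethidium bromide, quantified by densitometry.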

SAS [4] = assay: Cytotoxicity against human SAS cells after 48 hrs by MTT assay; assay type: functional
Summary of the method: (§1)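 Cells grown in DMEM with 10% FBS at 37 °C and 5% CO2, seeded at 5 × 10^3 per well and allowed 24 h before drug. Serial dilutions from DMSO stocks applied for 48 h. MTT (2 mg/mL in PBS) added for 2 h, formazan dissolved in DMSO, absorbance read at 570 nm. GI50 interpolated by linear regression from at least three points in the 20-80% range; three independent experiments.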

Detroit 551 [5] = assay: Selectivity index, ratio of IC50 for human Detroit 551 cells to IC50 for human A549 cells; assay type: functional
Detroit 551 [6] = assay: Selectivity index, ratio of IC50 for human Detroit 551 cells to IC50 for human PC3 cells; assay type: functional
[7] = Mean retention time in CD1 mouse at 20 mg/ kg, po; assay type: ADME, organism-based; set-up: dose 20 mg/ kg, route oral; conditions: in vivo
Summary of the method: (§2)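 Male CD-1 (Crl.) mice, 22-24 g, fasted 4 h before dosing; single oral gavage of 20 mg/kg as a suspension in 0.5% methylcellulose/water, 10 mL/kg. Cardiac-puncture plasma (K-EDTA) taken predose to 27 h, three mice per time point; LC-MS/MS quantification.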

HeLa = assay: Cytotoxicity against human HeLa cells after 48 hrs by MTT assay; assay type: functional; summary of the method: as §1
[8] = Cytotoxicity against human SKHep cells after 48 hrs by MTT assay; assay type: functional; summary of the method: as §1
Nucleic Acid = assay: Binding affinity to pBR322; assay type: nucleic-acid assay; conditions: Escherichia coli
[9] = Cytotoxicity against human Detroit 551 cells after 48 hrs by MTT assay; assay type: cell-based; summary of the method: as §1
[10] = AUC (0 to infinity) in CD1 mouse at 20 mg/ kg, po; assay type: ADME, organism-based; set-up: time infinity, dose 20 mg/ kg, route oral; conditions: plasma; summary of the method: as §2
Detroit 551 [11] = assay: Selectivity index, ratio of IC50 for human Detroit 551 cells to IC50 for human SKHep cells; assay type: functional
[12] = Oral bioavailability in CD1 mouse at 20 mg/ kg, po; assay type: ADME, organism-based; conditions: in vivo; summary of the method: as §2
BT-483 = assay: Antitumor activity against human BT-483 cells xenografted in BALB/c athymic mouse assessed as reduction in tumor size at 10 to 20 mg/kg, iv; assay type: functional, organism-based
Summary of the method: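 Balb/C athymic nude mice, 6-8 weeks, about 20 g, given subcutaneous BT483 breast cancer cells. Once tumours averaged about 500 mm3, dosed iv at 10 or 20 mg/kg once daily for 14 days, in a cosolvent formulation diluted in 5% dextrose; vehicle controls; three animals per group. Caliper volume taken as width × length × height.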

## COc1ccc2c(c1)/C(=N\OCCN1CCCC1)c1c-2c(O)nc2ccccc12
SAS [1]
  RatioGI50: 14.81
[2]
  AUC(0-inf): 172 ng·h/mL
[3]
  inhibition: 71%
SAS [4]
  GI50: 840 nM
Detroit 551 [5]
  RatioGI50: 13.98
Detroit 551 [6]
  RatioGI50: 6.8
[7]
  MRT: 3.4 h
HeLa; read-out: GI50
  GI50: 230 nM
HeLa; read-out: pGI50 (converted)
  GI50: 229 nM
[8]
  GI50: 1240 nM
Nucleic Acid
  Activity: Active
[9]
  GI50 at 48 h: 12.4 µM
[10]
  AUC(0-inf): 187 ng·h/mL
Detroit 551 [11]
  RatioGI50: 10.03
[12]
  bioavailability: 10.9%
BT-483
  Activity: Active
